Measurements from ChEMBL document CHEMBL4339200, “Structure-based Discovery of Phenyl (3-Phenylpyrrolidin-3-yl)sulfones as Selective, Orally Active RORγt Inverse Agonists” (ACS Med Chem Lett, 2019).

Assays:
[1] = molecular target: T1, Nuclear receptor subfamily 1 group I member 2 (Homo sapiens, UniProt O75469); assay: Transactivation of PXR in human HepG2 cells; assay type: ADME, cell-based
T1 sequence (O75469 whole entry): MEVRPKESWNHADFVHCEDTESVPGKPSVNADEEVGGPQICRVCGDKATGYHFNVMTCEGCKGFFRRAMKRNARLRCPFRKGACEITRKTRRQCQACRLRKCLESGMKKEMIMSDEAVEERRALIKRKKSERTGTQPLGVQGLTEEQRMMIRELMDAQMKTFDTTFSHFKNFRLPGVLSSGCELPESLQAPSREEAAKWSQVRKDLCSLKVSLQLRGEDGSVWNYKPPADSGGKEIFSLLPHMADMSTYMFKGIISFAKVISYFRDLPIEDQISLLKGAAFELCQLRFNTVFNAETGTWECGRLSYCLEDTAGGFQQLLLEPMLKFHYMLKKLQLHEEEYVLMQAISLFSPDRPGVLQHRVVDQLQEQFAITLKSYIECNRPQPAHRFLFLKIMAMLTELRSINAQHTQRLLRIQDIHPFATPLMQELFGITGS

[2] = molecular target: T2, PXR (NR1I2) (Homo sapiens, UniProt O75469); assay: Transactivation of PXR in human HepG2 cells relative to rifampicin; assay type: ADME, cell-based; settings: read-out: %max
T2 sequence (O75469 whole entry): T1 sequence (O75469 whole entry)

[3] = molecular target: T3, Oxysterols receptor LXR-alpha (Homo sapiens, UniProt Q13133); assay: Agonist activity at LXRalpha (unknown origin) expressed in African green monkey CV1 cells; assay type: cell-based
T3 sequence (Q13133 whole entry): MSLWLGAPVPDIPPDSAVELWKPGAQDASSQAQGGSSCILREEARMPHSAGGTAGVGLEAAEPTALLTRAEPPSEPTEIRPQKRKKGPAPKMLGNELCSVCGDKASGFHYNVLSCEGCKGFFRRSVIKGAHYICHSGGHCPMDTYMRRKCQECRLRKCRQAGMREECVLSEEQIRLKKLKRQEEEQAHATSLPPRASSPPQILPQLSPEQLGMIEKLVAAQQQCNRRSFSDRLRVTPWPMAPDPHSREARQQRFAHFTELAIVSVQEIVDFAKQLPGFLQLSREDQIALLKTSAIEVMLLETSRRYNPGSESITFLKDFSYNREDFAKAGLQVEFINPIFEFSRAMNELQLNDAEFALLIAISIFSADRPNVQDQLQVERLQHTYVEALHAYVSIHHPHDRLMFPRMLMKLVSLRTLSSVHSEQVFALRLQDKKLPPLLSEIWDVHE

[4] = molecular target: T4, Oxysterols receptor LXR-beta (Homo sapiens, UniProt P55055); assay: Agonist activity at LXRbeta (unknown origin) expressed in African green monkey CV1 cells; assay type: cell-based
T4 sequence (P55055 whole entry): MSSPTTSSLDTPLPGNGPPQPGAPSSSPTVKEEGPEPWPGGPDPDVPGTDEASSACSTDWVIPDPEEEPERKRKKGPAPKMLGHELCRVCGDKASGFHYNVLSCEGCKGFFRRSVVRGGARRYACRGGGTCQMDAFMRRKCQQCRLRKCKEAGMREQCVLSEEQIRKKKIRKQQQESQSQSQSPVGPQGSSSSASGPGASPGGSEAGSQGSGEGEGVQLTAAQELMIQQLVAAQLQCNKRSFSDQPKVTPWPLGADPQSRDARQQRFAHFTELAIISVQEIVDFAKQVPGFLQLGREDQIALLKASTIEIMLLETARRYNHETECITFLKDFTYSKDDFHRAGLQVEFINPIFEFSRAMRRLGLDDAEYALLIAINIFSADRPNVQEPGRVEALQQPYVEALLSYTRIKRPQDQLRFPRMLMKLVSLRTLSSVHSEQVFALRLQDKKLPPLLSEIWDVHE

[5] = Stability in mouse liver microsomes assessed as parent compound remaining after 10 mins; assay type: ADME, Microsome; settings: read-out: Stability
Procedure, shortened: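 Rough stability screen: compound incubated with mouse liver microsomes for 10 min, reported as percentage of parent remaining.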

[6] = molecular target: T5, Oxysterols receptor LXR-alpha (Homo sapiens) (UniProt Q13133); assay: Agonist activity at LXRalpha (unknown origin) expressed in African green monkey CV1 cells relative to T0901317; assay type: cell-based
T5 sequence (whole entry): T3 sequence (Q13133 whole entry)

[7] = molecular target: T6, Oxysterols receptor LXR-beta (Homo sapiens) (UniProt P55055); assay: Agonist activity at LXRbeta (unknown origin) expressed in African green monkey CV1 cells relative to T0901317; assay type: cell-based
T6 sequence (whole entry): T4 sequence (P55055 whole entry)

[8] = Protein binding in human plasma assessed as unbound fraction; assay type: ADME, cell-free
[9] = Protein binding in mouse plasma assessed as unbound fraction; assay type: ADME, cell-free
[10] = Permeability in human Caco2 cells; assay type: ADME, cell-based; settings: Caco-2, read-out: permeability
Procedure, shortened: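 Caco-2 monolayer permeability, reported as permeation coefficient in nm/s; an efflux ratio was also determined.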

EC50 [1] [µM] | Emax [2] [%] | EC50 [3] [µM] | EC50 [4] [µM] | remaining at 10 min [5] [%] | %max [6] [%] | %max [7] [%] | fraction unbound [8] | fraction unbound [9] | Papp [10] [×10⁻⁶ cm/s] | SMILES
0.48 | 100 | > 7.5 | > 7.5 |  |  |  |  |  |  | CC(=O)N1CCC(c2ccc(C(O)(C(F)(F)F)C(F)(F)F)cc2)(S(=O)(=O)c2ccc(F)cc2)C1 (racemic)
6.44 | 22 | > 7.5 | > 7.5 | 100 |  |  |  |  |  | O=C(O)[C@H]1CC[C@H](C(=O)N2CC[C@](c3ccc(C(F)(C(F)(F)F)C(F)(F)F)cc3)(S(=O)(=O)c3ccc(Cl)cc3)C2)CC1
0.434 | 110 | 2.92 | > 7.5 |  | 58 |  |  |  |  | O=S(=O)(c1ccc(F)cc1)[C@@]1(c2ccc(C(O)(C(F)(F)F)C(F)(F)F)cc2)CCNC1
> 50 | 2 | > 7.5 | > 7.5 | 69 |  |  |  |  |  | CS(=O)(=O)N1CCC(C(=O)N2CC[C@](c3ccc(C(F)(C(F)(F)F)C(F)(F)F)cc3)(S(=O)(=O)c3ccc(F)cc3)C2)CC1
> 50 | 10 | > 7.5 | > 7.5 | 96 |  |  |  |  |  | O=C(O)[C@H]1CC[C@H](C(=O)N2CC[C@](c3ccc(C(F)(C(F)(F)F)C(F)(F)F)cc3)(S(=O)(=O)c3ccccc3)C2)CC1
1.01 | 130 |  |  |  |  |  |  |  |  | O=S(=O)(c1ccc(F)cc1)C1(c2ccc(C(F)(C(F)(F)F)C(F)(F)F)cc2)CCCC1
 |  | > 7.5 | > 7.5 |  |  |  |  |  |  | CC(=O)N1CCN(C(=O)N2CC[C@](c3ccc(C(O)(C(F)(F)F)C(F)(F)F)cc3)(S(=O)(=O)c3ccc(F)cc3)C2)CC1
0.239 | 110 |  |  |  |  |  |  |  |  | CC(O)(c1ccc(C2(S(=O)(=O)c3ccc(F)cc3)CCCC2)cc1)C(F)(F)F (racemic)
 |  | 0.408 | 1.9 |  | 62 | 39 |  |  |  | COC(=O)N1CCC(c2ccc(C(O)(C(F)(F)F)C(F)(F)F)cc2)(S(=O)(=O)c2ccc(F)cc2)C1 (racemic)
 |  | > 7.5 | > 7.5 |  |  |  |  |  |  | CC(=O)N1CCC(C(=O)N2CC[C@](c3ccc(C(O)(C(F)(F)F)C(F)(F)F)cc3)(S(=O)(=O)c3ccc(F)cc3)C2)CC1
0.794 | 99 | > 7.5 | > 7.5 |  |  |  |  |  |  | O=C(C1CCCC1)N1CCC(c2ccc(C(O)(C(F)(F)F)C(F)(F)F)cc2)(S(=O)(=O)c2ccc(F)cc2)C1 (racemic)
 |  | > 7.5 | > 7.5 |  |  |  |  |  |  | O=C(O)[C@H]1CC[C@@H](C(=O)N2CC[C@](c3ccc(C(F)(C(F)(F)F)C(F)(F)F)cc3)(S(=O)(=O)c3ccc(F)cc3)C2)CC1
 | 10 | > 7.5 | > 7.5 | 68 |  |  |  |  |  | CC(=O)N1CCN(C(=O)N2CC[C@](c3ccc(C(F)(C(F)(F)F)C(F)(F)F)cc3)(S(=O)(=O)c3ccc(F)cc3)C2)CC1
> 46.1 | 23 | > 7.5 | > 7.5 | 88 |  |  |  |  |  | O=C(O)C1CCN(C(=O)N2CC[C@](c3ccc(C(F)(C(F)(F)F)C(F)(F)F)cc3)(S(=O)(=O)c3ccc(F)cc3)C2)CC1
 |  | > 7.5 | > 7.5 |  |  |  |  |  |  | CC(=O)N1CCN(C(=O)N2CC[C@@](c3ccc(C(O)(C(F)(F)F)C(F)(F)F)cc3)(S(=O)(=O)c3ccc(F)cc3)C2)CC1
> 50 | 12 | > 7.5 | > 7.5 | 98 |  |  |  |  |  | COc1ccc(S(=O)(=O)[C@@]2(c3ccc(C(F)(C(F)(F)F)C(F)(F)F)cc3)CCN(C(=O)[C@H]3CC[C@H](C(=O)O)CC3)C2)cc1

EC50 [1] [µM] | Emax [2] [%] | EC50 [3] [µM] | EC50 [4] [µM] | remaining at 10 min [5] [%] | %max [6] [%] | %max [7] [%] | fraction unbound [8] | fraction unbound [9] | Papp [10] [×10⁻⁶ cm/s] | SMILES
> 22.8 | 40 | > 7.5 | > 7.5 | 84 |  |  | 0.017 | 0.029 |  | Cc1cc(S(=O)(=O)[C@@]2(c3ccc(C(F)(C(F)(F)F)C(F)(F)F)cc3)CCN(C(=O)[C@H]3CC[C@H](C(=O)O)CC3)C2)ccc1F
0.52 | 110 | > 7.5 | > 7.5 |  |  |  |  |  |  | O=S(=O)(c1ccc(F)cc1)[C@]1(c2ccc(C(O)(C(F)(F)F)C(F)(F)F)cc2)CCNC1
> 2.47 | 89 | > 7.5 | > 7.5 |  |  |  |  |  |  | CS(=O)(=O)N1CCC(C(=O)N2CC[C@](c3ccc(C(O)(C(F)(F)F)C(F)(F)F)cc3)(S(=O)(=O)c3ccc(F)cc3)C2)CC1
12.6 | 29 | > 7.5 | > 7.5 | 85 |  |  | 0.013 | 0.026 |  | Cc1ccc(S(=O)(=O)[C@@]2(c3ccc(C(F)(C(F)(F)F)C(F)(F)F)cc3)CCN(C(=O)[C@H]3CC[C@H](C(=O)O)CC3)C2)cc1
0.048 | 110 |  |  |  |  |  |  |  |  | CCC(O)(c1ccc(C2(S(=O)(=O)c3ccc(F)cc3)CCCC2)cc1)C(F)(F)F (racemic)
 |  | > 7.5 | > 7.5 |  |  |  |  |  |  | CCNC(=O)N1CCC(c2ccc(C(O)(C(F)(F)F)C(F)(F)F)cc2)(S(=O)(=O)c2ccc(F)cc2)C1 (racemic)
0.01 | 110 |  |  |  |  |  |  |  |  | O=S(=O)(c1ccc(F)cc1)C1(c2ccc(C(O)(C(F)(F)F)C(F)(F)F)cc2)CCCC1
 | 7 | > 7.5 | > 7.5 |  |  |  |  |  |  | CC(=O)N1CCC(C(=O)N2CC[C@](c3ccc(C(F)(C(F)(F)F)C(F)(F)F)cc3)(S(=O)(=O)c3ccc(F)cc3)C2)CC1
> 50 | 11 | > 3.75 | > 7.5 |  |  |  |  |  | < 1.5 | O=C(O)[C@H]1CC[C@H](C(=O)N2CC[C@](c3ccc(C(O)(C(F)(F)F)C(F)(F)F)cc3)(S(=O)(=O)c3ccc(F)cc3)C2)CC1
> 50 | 3 | > 7.5 | > 7.5 | 100 |  |  |  |  |  | CCc1ccc(S(=O)(=O)[C@@]2(c3ccc(C(F)(C(F)(F)F)C(F)(F)F)cc3)CCN(C(=O)[C@H]3CC[C@H](C(=O)O)CC3)C2)cc1
> 50 | 9 | > 7.5 | > 7.5 | 74 |  |  |  |  |  | O=C(O)[C@H]1CC[C@H](C(=O)N2CC[C@](c3ccc(C(F)(C(F)(F)F)C(F)(F)F)cc3)(S(=O)(=O)c3ccc(F)c(C4CC4)c3)C2)CC1
0.229 | 110 |  |  |  |  |  |  |  |  | O=S(=O)(c1ccc(F)cc1)C1(c2ccc(C(Cl)(C(F)(F)F)C(F)(F)F)cc2)CCCC1
0.752 | 140 |  |  |  |  |  |  |  |  | CC(c1ccc(C2(S(=O)(=O)c3ccc(F)cc3)CCCC2)cc1)(C(F)(F)F)C(F)(F)F
> 50 | 9 | > 7.5 | > 7.5 | 73 |  |  |  |  |  | CCc1cc(S(=O)(=O)[C@@]2(c3ccc(C(F)(C(F)(F)F)C(F)(F)F)cc3)CCN(C(=O)[C@H]3CC[C@H](C(=O)O)CC3)C2)ccc1F
0.275 | 120 |  |  |  |  |  |  |  |  | NC(c1ccc(C2(S(=O)(=O)c3ccc(F)cc3)CCCC2)cc1)(C(F)(F)F)C(F)(F)F
